According to ChEMBL document CHEMBL1152771, “Identification of Shc Src homology 2 domain-binding peptoid-peptide hybrids” (J Med Chem, 2009):
Active and inactive are the calls of the source. The rule behind the calls is not given here. Where a SMILES comes first, the peptide text is derived from it.

Assays:
[1] = biological target: T1, SHC-transforming protein 1 (Homo sapiens) (UniProt P29353); assay: (§1) Binding affinity to Shc Src homology 2 domain by fluorescence anisotropy
T1 sequence (whole entry): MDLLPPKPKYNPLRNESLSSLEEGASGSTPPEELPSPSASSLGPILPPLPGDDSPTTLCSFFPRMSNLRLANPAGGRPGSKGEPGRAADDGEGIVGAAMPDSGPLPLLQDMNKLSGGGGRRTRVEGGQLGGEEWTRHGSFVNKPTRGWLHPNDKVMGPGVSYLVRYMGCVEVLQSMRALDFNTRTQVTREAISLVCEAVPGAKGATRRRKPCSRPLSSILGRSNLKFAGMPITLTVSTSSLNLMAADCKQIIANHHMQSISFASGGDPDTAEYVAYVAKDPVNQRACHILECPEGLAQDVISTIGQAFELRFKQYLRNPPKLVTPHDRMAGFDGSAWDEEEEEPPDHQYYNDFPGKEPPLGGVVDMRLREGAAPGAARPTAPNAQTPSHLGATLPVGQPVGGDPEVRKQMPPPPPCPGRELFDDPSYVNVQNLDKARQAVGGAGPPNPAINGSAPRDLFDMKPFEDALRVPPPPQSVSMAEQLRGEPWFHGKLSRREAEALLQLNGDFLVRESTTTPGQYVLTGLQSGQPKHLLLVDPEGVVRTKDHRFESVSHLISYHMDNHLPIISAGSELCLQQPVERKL
Method in brief: (§2)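 Direct binding: 5 nM N-terminal fluorescein-labelled peptide in 10 mM HEPES, 150 mM NaCl pH 7.5 with 10% (v/v) DMSO; Shc SH2 protein serially diluted from 100 μM. Excitation 485 nm, parallel and perpendicular emission at 535 nm. Kd from fitting anisotropy versus protein concentration to a single-site binding model.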

[2] = biological target: T1, SHC-transforming protein 1 (Homo sapiens); assay: Inhibition of Shc Src homology 2 domain binding to cMet expressed in human B5/589 cells at 10 uM; format: cell-based
Method in brief: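 B5/589 human mammary epithelial cells serum-starved 48 h, then exposed 1 h to peptide (10 μM) or none. HGF stimulation at 50 ng/mL for 20 min, then lysis in cold detergent buffer (pH 7.4). c-Met captured with biotinylated antibody on streptavidin resin; co-precipitated Shc and recovered c-Met detected by SDS-PAGE and immunoblot with chemiluminescence.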

[3] = biological target: T2, SHC-transforming protein 1 (Homo sapiens, UniProt P29353); assay: as §1; method in brief: as §2
T2 sequence (P29353 whole entry): T1 sequence (whole entry)

Activity [2] | Compound | Activity [1] | further results
 | CC(C)C[C@H](NC(=O)CNC(=O)[C@H](CCC(N)=O)NC(=O)[C@H](Cc1ccc(OP(=O)(O)O)cc1)NC(=O)CNC(=O)c1cc(N=C=S)ccc1-c1c2ccc(=O)cc-2oc2cc(O)ccc12)C(=O)N[C@@H](CO)C(N)=O (HELM PEPTIDE1{[O=C(c1cc(N=C=S)ccc1-c1c2ccc(=O)cc-2oc2cc(O)ccc12)[*:2]].G.[O=C([C@H](Cc1ccc(OP(=O)(O)O)cc1)N[*:1])[*:2]].Q.G.L.S.[am]}$$$$V2.0) | inactive | 
Active | CC[C@H](C)[C@H](NC(=O)[C@H](CCCCN)NC(=O)[C@@H](NC(=O)[C@H](CCC(N)=O)NC(=O)[C@H](CCCNC(=N)N)NC(C)=O)[C@@H](C)CC)C(=O)N[C@@H](Cc1c[nH]c2ccccc12)C(=O)N[C@@H](Cc1ccccc1)C(=O)N[C@@H](CCC(N)=O)C(=O)N[C@@H](CC(N)=O)C(=O)N[C@@H](CCCNC(=N)N)C(=O)N[C@@H](CCCNC(=N)N)C(=O)N[C@@H](CCSC)C(=O)N[C@@H](CCCCN)C(=O)N[C@@H](Cc1c[nH]c2ccccc12)C(=O)N[C@@H](CCCCN)C(=O)N[C@@H](CCCCN)C(=O)NCCOCCOCCOCCNC(=O)[C@H](CO)NC(=O)[C@H](CC(C)C)NC(=O)CNC(=O)[C@H](CCC(N)=O)NC(=O)[C@H](Cc1ccc(OP(=O)(O)O)cc1)NC(=O)CCCCNC(=O)c1cc(N=C=S)ccc1-c1c2ccc(=O)cc-2oc2cc(O)ccc12 |  | 
Active | CC(=O)N[C@@H](CCCNC(=N)N)C(=O)N[C@@H](CCCNC(=N)N)C(=O)N[C@@H](CCCNC(=N)N)C(=O)N[C@@H](CCCNC(=N)N)C(=O)N[C@@H](CCCNC(=N)N)C(=O)N[C@@H](CCCNC(=N)N)C(=O)N[C@@H](CCCNC(=N)N)C(=O)N[C@@H](CCCNC(=N)N)C(=O)NCCOCCOCCOCCNC(=O)[C@H](CO)NC(=O)[C@H](CC(C)C)NC(=O)CNC(=O)[C@H](CCC(N)=O)NC(=O)[C@H](Cc1ccc(OP(=O)(O)O)cc1)NC(=O)CCCCNC(=O)c1cc(N=C=S)ccc1-c1c2ccc(=O)cc-2oc2cc(O)ccc12 |  | 
 | CC(C)C[C@H](NC(=O)CNC(=O)[C@H](CCC(N)=O)NC(=O)[C@H](Cc1ccc(OP(=O)(O)O)cc1)NC(=O)[C@H](CC(C)C)NC(=O)CNC(=O)c1cc(N=C=S)ccc1-c1c2ccc(=O)cc-2oc2cc(O)ccc12)C(=O)N[C@@H](CO)C(N)=O (HELM PEPTIDE1{[O=C(c1cc(N=C=S)ccc1-c1c2ccc(=O)cc-2oc2cc(O)ccc12)[*:2]].G.L.[O=C([C@H](Cc1ccc(OP(=O)(O)O)cc1)N[*:1])[*:2]].Q.G.L.S.[am]}$$$$V2.0) | inactive | 
 | CC(C)C[C@H](NC(=O)CNC(=O)[C@H](CCC(N)=O)NC(=O)[C@H](Cc1ccc(OP(=O)(O)O)cc1)NC(=O)[C@H](CC(C)C)NC(=O)CCNC(=O)c1cc(N=C=S)ccc1-c1c2ccc(=O)cc-2oc2cc(O)ccc12)C(=O)N[C@@H](CO)C(N)=O (HELM PEPTIDE1{[O=C(c1cc(N=C=S)ccc1-c1c2ccc(=O)cc-2oc2cc(O)ccc12)[*:2]].[bAla].L.[O=C([C@H](Cc1ccc(OP(=O)(O)O)cc1)N[*:1])[*:2]].Q.G.L.S.[am]}$$$$V2.0) |  | Kd [3]: 7.6 µM
